Assay results published in paper PMC4493896 (Journal of Medicinal Chemistry, 2015).
Each block holds one compound with its values, some of them ahead of it.

Legend:
[1] = test system: CREB-mediated gene transcription; test: CREB Renilla luciferase; type: cell-based; settings: HEK 293T cells
Nurr1/NR4A2 mRNA = test: qRT-PCR of endogenous CREB target gene in HEK 293T cells; type: cell-based; settings: forskolin 10 μM
[2] = test system: A549, MCF-7, MDA-MB-231, MDA-MB-468 cells; test: MTT assay, statements across the cancer cell line panel; type: cell-based; settings: 72 h
Method in brief: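 Cells in DMEM with nonessential amino acids and 10% FBS (37 °C, 5% CO2) attached overnight, then took test compound at a range of concentrations up to 100 μM for 72 h. MTT (0.5 mg/mL in complete medium) was added for 3 h at 37 °C, formazan dissolved in DMSO, A570 read. Growth = 100×(At−A0)/(Ac−A0), with time-0 and medium-treated controls.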

cancer and normal cells = settings: same assay conditions; cited from earlier work

Structure (SMILES): Cl.NCCCOc1cc2ccccc2cc1C(=O)NCCCOc1cc2ccccc2cc1C(=O)Nc1ccc(Cl)cc1 [Compound 3b, 3-(3-Aminopropoxy)-N-(3-((3-((4-chlorophenyl)carbamoyl)naphthalen-2-yl)oxy)propyl)-2-naphthamide Hydrochloride]
decrease of CREB inhibition activity in comparison to 3a [1]: about 2 fold

Structure (SMILES): C=C[C@@]1(C)CC(=O)[C@]2(O)[C@@]3(C)[C@@H](O)CCC(C)(C)[C@@H]3[C@H](O)[C@H](OC(C)=O)[C@@]2(C)O1 [forskolin]
stimulation of Nurr1/NR4A2 level (Nurr1/NR4A2 mRNA): ~31 fold

GI50 ([2]; read-out: GI50 values, range over all four cancer cell lines): 10.2 to 82.7 µM
Structure (SMILES): O=C(NCCCOc1cc2ccccc2cc1C(=O)Nc1ccc(Cl)cc1O)c1cc2ccccc2cc1OCCCO [Compound 3g, N-(4-Chloro-2-hydroxyphenyl)-3-(3-(3-(3-hydroxypropoxy)-2-naphthamido)propoxy)-2-naphthamide]

Structure (SMILES): Cl.O=C(NCCCOc1cc2ccccc2cc1C(=O)Nc1ccc(Cl)cc1O)c1cc2ccccc2cc1OCCCN1CCOCC1 [Compound 3e, N-(4-Chloro-2-hydroxyphenyl)-3-(3-(3-(3-morpholinopropoxy)-2-naphthamido)propoxy)-2-naphthamide Hydrochloride]
growth inhibition activity in the other three cancer cell lines ([2]; A549, MCF-7, MDA-MB-231, MTT): no activity

Structure (SMILES): COc1cccc2c1C(=O)c1c(O)c3c(c(O)c1C2=O)C[C@@](O)(C(=O)CO)C[C@@H]3O[C@H]1C[C@H](N)[C@H](O)[C@H](C)O1 [doxorubicin]
differential toxicity between cancer and normal cells (cancer and normal cells): did not show differential toxicity
